Data from ChEMBL document CHEMBL4689842, “EUbOPEN Chemogenomics Library wave 1” (2021).

System: Fibroblast
Assay: Multiplex assay against human fibroblast
Format: toxicity, cell-based
Procedure, shortened: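 Imaging took place on a CQ1 microscope at 37°C and 5% CO2 once compound had been added to live cells stained at seeding with Hoechst33342, BioTracker Green Microtubule Cytoskeleton Dye, MitoTracker Red and Annexin V Alexa Fluor 680. CellPathfinder machine-learning gating classed cells as Hoechst high-intensity objects or normal cells, classed normal cells as having healthy, pyknosed or fragmented nuclei, and classed pyknosed cells as mitotic or apoptotic. Tubulin, mitochondrial-mass and membrane-permeability phenotypes are per cents of the healthy-nucleus cells.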

[1] = 12 h, 1 µM, compound concentration 1 uM, replicate 1
[2] = 12 h, 1 µM, compound concentration 1 uM, replicate 2
[3] = 12 h, 10 µM, compound concentration 10 uM, replicate 1
[4] = 12 h, 10 µM, compound concentration 10 uM, replicate 2
[5] = 24 h, 1 µM, compound concentration 1 uM, replicate 1
[6] = 24 h, 1 µM, compound concentration 1 uM, replicate 2
[7] = 24 h, 10 µM, compound concentration 10 uM, replicate 1
[8] = 24 h, 10 µM, compound concentration 10 uM, replicate 2
[9] = 48 h, 1 µM, compound concentration 1 uM, replicate 1
[10] = 48 h, 1 µM, compound concentration 1 uM, replicate 2
[11] = 48 h, 10 µM, compound concentration 10 uM, replicate 1
[12] = 48 h, 10 µM, compound concentration 10 uM, replicate 2

Compound: CCOc1cc(C(=O)N2CCC(N3CCN(C)CC3)CC2)ccc1Nc1ncc2c(n1)N(C1CCCC1)c1ccccc1C(=O)N2C
- Population Apoptotic (%) [1]: 57%
- Population Fragmented Nuclei (%) [1]: 27%
- Population Healthy Nuclei (%) [1]: 42%
- Population Hoechst High Intensity Objects (%) [1]: 13%
- Population Membrane Permeable-Phenotype (%) [1]: 19%
- Population Mitochondria Different-Phenotype (%) [1]: 27%
- Population Mitotic Cells (%) [1]: 42%
- Population Normal (%) [1]: 86%
- Population Pyknosed Nuclei (%) [1]: 30%
- Population Tubulin-Different-Phenotype (%) [1]: 60%
- Total Cell Count [1]: 200
- Population Apoptotic (%) [2]: 75%
- Population Fragmented Nuclei (%) [2]: 6%
- Population Healthy Nuclei (%) [2]: 80%
- Population Hoechst High Intensity Objects (%) [2]: 10%
- Population Membrane Permeable-Phenotype (%) [2]: 4%
- Population Mitochondria Different-Phenotype (%) [2]: 76%
- Population Mitotic Cells (%) [2]: 25%
- Population Normal (%) [2]: 89%
- Population Pyknosed Nuclei (%) [2]: 12%
- Population Tubulin-Different-Phenotype (%) [2]: 48%
- Total Cell Count [2]: 67
- Population Apoptotic (%) [3]: 58%
- Population Fragmented Nuclei (%) [3]: 30%
- Population Healthy Nuclei (%) [3]: 44%
- Population Hoechst High Intensity Objects (%) [3]: 19%
- Population Membrane Permeable-Phenotype (%) [3]: 20%
- Population Mitochondria Different-Phenotype (%) [3]: 56%
- Population Mitotic Cells (%) [3]: 41%
- Population Normal (%) [3]: 80%
- Population Pyknosed Nuclei (%) [3]: 25%
- Population Tubulin-Different-Phenotype (%) [3]: 86%
- Total Cell Count [3]: 84
- Population Apoptotic (%) [4]: 92%
- Population Fragmented Nuclei (%) [4]: 21%
- Population Healthy Nuclei (%) [4]: 50%
- Population Hoechst High Intensity Objects (%) [4]: 6%
- Population Membrane Permeable-Phenotype (%) [4]: 93%
- Population Mitochondria Different-Phenotype (%) [4]: 97%
- Population Mitotic Cells (%) [4]: 7%
- Population Normal (%) [4]: 93%
- Population Pyknosed Nuclei (%) [4]: 27%
- Population Tubulin-Different-Phenotype (%) [4]: 100%
- Total Cell Count [4]: 69
- Population Apoptotic (%) [5]: 62%
- Population Fragmented Nuclei (%) [5]: 29%
- Population Healthy Nuclei (%) [5]: 49%
- Population Hoechst High Intensity Objects (%) [5]: 11%
- Population Membrane Permeable-Phenotype (%) [5]: 12%
- Population Mitochondria Different-Phenotype (%) [5]: 17%
- Population Mitotic Cells (%) [5]: 37%
- Population Normal (%) [5]: 88%
- Population Pyknosed Nuclei (%) [5]: 20%
- Population Tubulin-Different-Phenotype (%) [5]: 42%
- Total Cell Count [5]: 205
- Population Apoptotic (%) [6]: 22%
- Population Fragmented Nuclei (%) [6]: 16%
- Population Healthy Nuclei (%) [6]: 72%
- Population Hoechst High Intensity Objects (%) [6]: 5%
- Population Membrane Permeable-Phenotype (%) [6]: 5%
- Population Mitochondria Different-Phenotype (%) [6]: 65%
- Population Mitotic Cells (%) [6]: 77%
- Population Normal (%) [6]: 94%
- Population Pyknosed Nuclei (%) [6]: 11%
- Population Tubulin-Different-Phenotype (%) [6]: 27%
- Total Cell Count [6]: 71
- Population Apoptotic (%) [7]: 76%
- Population Fragmented Nuclei (%) [7]: 41%
- Population Healthy Nuclei (%) [7]: 26%
- Population Hoechst High Intensity Objects (%) [7]: 28%
- Population Membrane Permeable-Phenotype (%) [7]: 21%
- Population Mitochondria Different-Phenotype (%) [7]: 85%
- Population Mitotic Cells (%) [7]: 23%
- Population Normal (%) [7]: 71%
- Population Pyknosed Nuclei (%) [7]: 32%
- Population Tubulin-Different-Phenotype (%) [7]: 92%
- Total Cell Count [7]: 74
- Population Apoptotic (%) [8]: 88%
- Population Fragmented Nuclei (%) [8]: 10%
- Population Healthy Nuclei (%) [8]: 30%
- Population Hoechst High Intensity Objects (%) [8]: 11%
- Population Membrane Permeable-Phenotype (%) [8]: 100%
- Population Mitochondria Different-Phenotype (%) [8]: 96%
- Population Mitotic Cells (%) [8]: 11%
- Population Normal (%) [8]: 88%
- Population Pyknosed Nuclei (%) [8]: 59%
- Population Tubulin-Different-Phenotype (%) [8]: 100%
- Total Cell Count [8]: 85
- Population Apoptotic (%) [9]: 78%
- Population Fragmented Nuclei (%) [9]: 37%
- Population Healthy Nuclei (%) [9]: 51%
- Population Hoechst High Intensity Objects (%) [9]: 15%
- Population Membrane Permeable-Phenotype (%) [9]: 13%
- Population Mitochondria Different-Phenotype (%) [9]: 8%
- Population Mitotic Cells (%) [9]: 21%
- Population Normal (%) [9]: 84%
- Population Pyknosed Nuclei (%) [9]: 10%
- Population Tubulin-Different-Phenotype (%) [9]: 43%
- Total Cell Count [9]: 213
- Population Apoptotic (%) [10]: 100%
- Population Fragmented Nuclei (%) [10]: 29%
- Population Healthy Nuclei (%) [10]: 67%
- Population Hoechst High Intensity Objects (%) [10]: 18%
- Population Membrane Permeable-Phenotype (%) [10]: 14%
- Population Mitochondria Different-Phenotype (%) [10]: 20%
- Population Mitotic Cells (%) [10]: 0%
- Population Normal (%) [10]: 81%
- Population Pyknosed Nuclei (%) [10]: 3%
- Population Tubulin-Different-Phenotype (%) [10]: 63%
- Total Cell Count [10]: 116
- Population Apoptotic (%) [11]: 88%
- Population Fragmented Nuclei (%) [11]: 35%
- Population Healthy Nuclei (%) [11]: 26%
- Population Hoechst High Intensity Objects (%) [11]: 25%
- Population Membrane Permeable-Phenotype (%) [11]: 33%
- Population Mitochondria Different-Phenotype (%) [11]: 41%
- Population Mitotic Cells (%) [11]: 11%
- Population Normal (%) [11]: 75%
- Population Pyknosed Nuclei (%) [11]: 37%
- Population Tubulin-Different-Phenotype (%) [11]: 66%
- Total Cell Count [11]: 60
- Population Apoptotic (%) [12]: 93%
- Population Fragmented Nuclei (%) [12]: 34%
- Population Healthy Nuclei (%) [12]: 46%
- Population Hoechst High Intensity Objects (%) [12]: 32%
- Population Membrane Permeable-Phenotype (%) [12]: 5%
- Population Mitochondria Different-Phenotype (%) [12]: 78%
- Population Mitotic Cells (%) [12]: 6%
- Population Normal (%) [12]: 67%
- Population Pyknosed Nuclei (%) [12]: 18%
- Population Tubulin-Different-Phenotype (%) [12]: 89%
- Total Cell Count [12]: 120
